Reference: ChEMBL document CHEMBL1795264, “Deglycobleomycin A6 analogues modified in the methylvalerate moiety” (Bioorg Med Chem, 2011)
Each block holds one molecule with its values, some of them ahead of it. Activity calls are given as the source filed them. No cut-off for these calls is given here.

Legend:
Nucleic Acid [1] = test: Induction of Escherichia coli supercoiled pBR322 DNA cleavage assessed as formation of nicked DNA using bromophenol blue at 1 to 4 uM after 30 mins by agarose gel electrophoresis analysis in presence of equimolar Fe2+; format: nucleic-acid assay
Nucleic Acid [2] = test: Induction of Escherichia coli supercoiled pBR322 DNA cleavage assessed as formation of linear form of DNA using bromophenol blue at 4 uM after 30 mins by agarose gel electrophoresis analysis in presence of equimolar Fe2+; format: nucleic-acid assay
Nucleic Acid [3] = test: Induction of Escherichia coli [5'-32P]-end labeled 158-base pair of pBR322 DNA cleavage at G12 site using bromophenol blue and xylene cyanol FF at 1 to 10 uM after 30 mins by phosphorimager analysis in presence of equimolar Fe2+; format: nucleic-acid assay
Procedure, shortened: (§1)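 158-bp pBR322 restriction fragment (HindIII cut, dephosphorylated, 5'-32P-labelled with T4 polynucleotide kinase, EcoRV cut), 30,000 cpm, treated with Fe2+ plus deglycoBLM in 50 mM Tris–HCl pH 8.0 at room temperature for 30 min. Supernatant removed under vacuum, pellet heated 90 °C 10 min in formamide loading buffer and chilled on ice before denaturing gel analysis.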

Nucleic Acid [4] = test: Induction of Escherichia coli [5'-32P]-end labeled 158-base pair of pBR322 DNA cleavage at A15 site using bromophenol blue and xylene cyanol FF at 1 to 10 uM after 30 mins by phosphorimager analysis in presence of equimolar Fe2+; format: nucleic-acid assay; procedure, shortened: as §1
Nucleic Acid [5] = test: Induction of Escherichia coli [5'-32P]-end labeled 64-nucleotide hairpin DNA base pair of pBR322 DNA cleavage using bromophenol blue and xylene cyanol FF at 5 to 20 uM after 30 mins by phosphorimager analysis in presence of equimolar Fe2+; format: nucleic-acid assay
Procedure, shortened: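 64-nt hairpin DNA, 5'-32P-labelled with T4 polynucleotide kinase and purified on 16% polyacrylamide gel, 30,000 cpm, exposed to Fe2+ plus deglycoBLM in 50 mM Tris–HCl pH 8.0 at room temperature for 30 min. Dried, heated 90 °C 10 min in formamide loading buffer, then run on denaturing 16% polyacrylamide/7 M urea gel at 1800 V for 2.5 h.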

Nucleic Acid [6] = test: Induction of Escherichia coli [5'-32P]-end labeled 158-base pair of pBR322 DNA cleavage using bromophenol blue and xylene cyanol FF at 1 to 10 uM after 30 mins by phosphorimager analysis in presence of equimolar Fe2+
Nucleic Acid [7] = test: Induction of Escherichia coli [5'-32P]-end labeled 158-base pair of pBR322 DNA cleavage at 5'-CG11-3' site using bromophenol blue and xylene cyanol FF at 1 to 10 uM after 30 mins by phosphorimager analysis in presence of equimolar Fe2+; format: nucleic-acid assay; procedure, shortened: as §1
Nucleic Acid [8] = test: Induction of Escherichia coli [5'-32P]-end labeled 158-base pair of pBR322 DNA cleavage at 5'-CG35-3' site using bromophenol blue and xylene cyanol FF at 1 to 10 uM after 30 mins by phosphorimager analysis in presence of equimolar Fe2+; format: nucleic-acid assay; procedure, shortened: as §1
Nucleic Acid [9] = test: Induction of Escherichia coli [5'-32P]-end labeled 158-base pair of pBR322 DNA cleavage at 5'-GT14-3' site using bromophenol blue and xylene cyanol FF at 1 to 10 uM after 30 mins by phosphorimager analysis in presence of equimolar Fe2+; format: nucleic-acid assay; procedure, shortened: as §1
Nucleic Acid [10] = test: Induction of Escherichia coli [5'-32P]-end labeled 158-base pair of pBR322 DNA cleavage at 5'-GT17-3' site using bromophenol blue and xylene cyanol FF at 1 to 10 uM after 30 mins by phosphorimager analysis in presence of equimolar Fe2+; format: nucleic-acid assay; procedure, shortened: as §1
Nucleic Acid [11] = test: Induction of Escherichia coli [5'-32P]-end labeled 158-base pair of pBR322 DNA cleavage at 5'-GT27-3' site using bromophenol blue and xylene cyanol FF at 1 to 10 uM after 30 mins by phosphorimager analysis in presence of equimolar Fe2+; format: nucleic-acid assay; procedure, shortened: as §1

Structure (SMILES): Cc1c(N)nc([C@H](CC(N)=O)NC[C@H](N)C(N)=O)nc1C(=O)N[C@@H](Cc1c[nH]cn1)C(=O)N[C@H](C)[C@@H](O)[C@H](Cc1ccccc1)C(=O)N[C@H](C(=O)NCCc1nc(-c2nc(C(=O)NCCCNCCCCNCCCN)cs2)cs1)[C@@H](C)O
Activity (Nucleic Acid [1]): Active
Activity (Nucleic Acid [2]): Active
Activity (Nucleic Acid [3]): inactive
Activity (Nucleic Acid [4]): inactive
Activity (Nucleic Acid [5]): Active
Activity (Nucleic Acid [6]): Active

Structure (SMILES): Cc1ccccc1C[C@@H](NC(=O)[C@H](Cc1c[nH]cn1)NC(=O)c1nc([C@H](CC(N)=O)NC[C@H](N)C(N)=O)nc(N)c1C)[C@@H](O)[C@H](C)C(=O)N[C@H](C(=O)NCCc1nc(-c2nc(C(=O)NCCCNCCCCNCCCN)cs2)cs1)[C@@H](C)O
Activity (Nucleic Acid [1]): Active
Activity (Nucleic Acid [3]): inactive
Activity (Nucleic Acid [4]): inactive
Activity (Nucleic Acid [5]): Active
Activity (Nucleic Acid [6]): Active

Structure (SMILES): Cc1c(N)nc([C@H](CC(N)=O)NC[C@H](N)C(N)=O)nc1C(=O)N[C@@H](Cc1c[nH]cn1)C(=O)N[C@H](Cc1ccccc1)[C@@H](O)[C@H](C)C(=O)N[C@H](C(=O)NCCc1nc(-c2nc(C(=O)NCCCNCCCCNCCCN)cs2)cs1)[C@@H](C)O
Activity (Nucleic Acid [1]): Active
Activity (Nucleic Acid [2]): Active
Activity (Nucleic Acid [3]): inactive
Activity (Nucleic Acid [4]): inactive
Activity (Nucleic Acid [5]): Active
Activity (Nucleic Acid [6]): Active

Structure (SMILES): Cc1c(N)nc([C@H](CC(N)=O)NC[C@H](N)C(N)=O)nc1C(=O)N[C@@H](Cc1c[nH]cn1)C(=O)N[C@H](CC(C)C)[C@@H](O)[C@H](C)C(=O)N[C@H](C(=O)NCCc1nc(-c2nc(C(=O)NCCCNCCCCNCCCN)cs2)cs1)[C@@H](C)O
Activity (Nucleic Acid [1]): Active
Activity (Nucleic Acid [7]): Active
Activity (Nucleic Acid [8]): Active
Activity (Nucleic Acid [9]): Active
Activity (Nucleic Acid [10]): Active
Activity (Nucleic Acid [11]): Active
Activity (Nucleic Acid [5]): Active

Structure (SMILES): Cc1c(N)nc([C@H](CC(N)=O)NC[C@H](N)C(N)=O)nc1C(=O)N[C@@H](Cc1c[nH]cn1)C(=O)N[C@H](CC(C)C)[C@@H](O)[C@H](CC(C)C)C(=O)N[C@H](C(=O)NCCc1nc(-c2nc(C(=O)NCCCNCCCCNCCCN)cs2)cs1)[C@@H](C)O
Activity (Nucleic Acid [1]): Active
Activity (Nucleic Acid [2]): Active
Activity (Nucleic Acid [3]): inactive
Activity (Nucleic Acid [4]): inactive
Activity (Nucleic Acid [5]): Active
Activity (Nucleic Acid [6]): Active

Structure (SMILES): CCCC[C@H](C(=O)N[C@H](C(=O)NCCc1nc(-c2nc(C(=O)NCCCNCCCCNCCCN)cs2)cs1)[C@@H](C)O)[C@H](O)[C@@H](C)NC(=O)[C@H](Cc1c[nH]cn1)NC(=O)c1nc([C@H](CC(N)=O)NC[C@H](N)C(N)=O)nc(N)c1C
Activity (Nucleic Acid [1]): Active
Activity (Nucleic Acid [2]): Active
Activity (Nucleic Acid [3]): inactive
Activity (Nucleic Acid [4]): inactive
Activity (Nucleic Acid [5]): Active
Activity (Nucleic Acid [6]): Active

Structure (SMILES): Cc1c(N)nc([C@H](CC(N)=O)NC[C@H](N)C(N)=O)nc1C(=O)N[C@@H](Cc1c[nH]cn1)C(=O)N[C@H](CC1CCCCC1)[C@@H](O)[C@H](C)C(=O)N[C@H](C(=O)NCCc1nc(-c2nc(C(=O)NCCCNCCCCNCCCN)cs2)cs1)[C@@H](C)O
Activity (Nucleic Acid [1]): Active
Activity (Nucleic Acid [2]): Active
Activity (Nucleic Acid [3]): inactive
Activity (Nucleic Acid [4]): inactive
Activity (Nucleic Acid [5]): Active
Activity (Nucleic Acid [6]): Active

Now from value to molecule:

Activity (Nucleic Acid [1]): Active
Activity (Nucleic Acid [7]): Active
Activity (Nucleic Acid [8]): Active
Activity (Nucleic Acid [9]): Active
Activity (Nucleic Acid [10]): Active
Activity (Nucleic Acid [11]): Active
Activity (Nucleic Acid [3]): Active
Activity (Nucleic Acid [4]): Active
Activity (Nucleic Acid [5]): Active
Structure (SMILES): CC[C@@H](C)C(NC(=O)[C@H](Cc1c[nH]cn1)NC(=O)c1nc([C@H](CC(N)=O)NC[C@H](N)C(N)=O)nc(N)c1C)[C@@H](O)[C@H](C)C(=O)N[C@H](C(=O)NCCc1nc(-c2nc(C(=O)NCCCNCCCCNCCCN)cs2)cs1)[C@@H](C)O (single isomer, unassigned)

Activity (Nucleic Acid [1]): Active
Activity (Nucleic Acid [5]): Active
Structure (SMILES): Cc1c(N)nc([C@H](CC(N)=O)NC[C@H](N)C(N)=O)nc1C(=O)N[C@@H](Cc1c[nH]cn1)C(=O)N[C@H](C)[C@@H](O)[C@H](C)C(=O)N[C@H](C(=O)NCCc1nc(-c2nc(C(=O)NCCCNCCCCN)cs2)cs1)[C@@H](C)O

Activity (Nucleic Acid [1]): Active
Activity (Nucleic Acid [2]): Active
Activity (Nucleic Acid [3]): inactive
Activity (Nucleic Acid [4]): inactive
Activity (Nucleic Acid [5]): Active
Activity (Nucleic Acid [6]): Active
Structure (SMILES): Cc1c(N)nc([C@H](CC(N)=O)NC[C@H](N)C(N)=O)nc1C(=O)N[C@@H](Cc1c[nH]cn1)C(=O)N[C@H](Cc1ccccc1Br)[C@@H](O)[C@H](C)C(=O)N[C@H](C(=O)NCCc1nc(-c2nc(C(=O)NCCCNCCCCNCCCN)cs2)cs1)[C@@H](C)O

Activity (Nucleic Acid [1]): Active
Activity (Nucleic Acid [2]): Active
Activity (Nucleic Acid [3]): inactive
Activity (Nucleic Acid [4]): inactive
Activity (Nucleic Acid [5]): Active
Activity (Nucleic Acid [6]): Active
Structure (SMILES): Cc1c(N)nc([C@H](CC(N)=O)NC[C@H](N)C(N)=O)nc1C(=O)N[C@@H](Cc1c[nH]cn1)C(=O)N[C@H](C)[C@@H](O)[C@H](CC(C)C)C(=O)N[C@H](C(=O)NCCc1nc(-c2nc(C(=O)NCCCNCCCCNCCCN)cs2)cs1)[C@@H](C)O

Activity (Nucleic Acid [1]): Active
Activity (Nucleic Acid [7]): Active
Activity (Nucleic Acid [8]): Active
Activity (Nucleic Acid [9]): Active
Activity (Nucleic Acid [10]): Active
Activity (Nucleic Acid [11]): Active
Activity (Nucleic Acid [5]): Active
Structure (SMILES): Cc1c(N)nc([C@H](CC(N)=O)NC[C@H](N)C(N)=O)nc1C(=O)N[C@@H](Cc1c[nH]cn1)C(=O)N[C@@H]([C@@H](O)[C@H](C)C(=O)N[C@H](C(=O)NCCc1nc(-c2nc(C(=O)NCCCNCCCCNCCCN)cs2)cs1)[C@@H](C)O)C(C)(C)C
